The text below walks through data of PubChem BioAssay AID2307 (NMMLSC, 2010).

SMILES strings stand for the structures.

Chain of Regulator of G-protein signaling 8 (Homo sapiens) (P57771 whole entry, looked up): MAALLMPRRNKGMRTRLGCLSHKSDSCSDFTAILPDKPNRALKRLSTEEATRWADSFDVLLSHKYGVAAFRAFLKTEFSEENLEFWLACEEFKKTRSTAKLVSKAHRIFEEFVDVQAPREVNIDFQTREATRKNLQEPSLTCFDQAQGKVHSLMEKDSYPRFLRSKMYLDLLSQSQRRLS

In one assay the target is Regulator of G-protein signaling 8 (Homo sapiens) (UniProt P57771). The assay is described as follows: small molecules altering RGS8 binding of Galphao – biochemical, multiplex bead flow cytometry, SAR compounds, SAR follow-up (AID 2307). To be noted: bead-based flow cytometry, AF488-Galphao binding to RGS8. The gist of the method:
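System: Biotinylated human RGS8 captured on streptavidin beads, multiplexed bead sets | Medium: HEPES, NaCl, Lubrol and BSA buffer at pH 8.0 | Times: Bead–Galphao binding for 30–90 min at room temperature | Technique: Flow cytometry, median green bead fluorescence at 530 nm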
(In flow cytometry, cells or beads pass a laser one at a time.)
As a reminder, the EC50 is the concentration giving half of the maximal effect. Consider `NS(=O)(=O)c1ccc(N/N=C/c2ccc(O)c(O)c2O)c([N+](=O)[O-])c1`, for which the EC50 was 29 nM.

The same assay, now with this note: bead-based flow cytometry, AF488-Galphao binding to RGS8; measured here: Ki calculated from EC50.
The term Ki denotes a measure of affinity in units of concentration, obtained from inhibition or displacement. On to `COc1ccc(C2=CC(=O)C=CC2=O)cc1`, for which the Ki was 150 nM. Consider `CC(=O)OCCCNc1cc(Sc2nc3ccccc3s2)c2nonc2c1[N+](=O)[O-]`, for which the Ki is 70 nM. Turning to `CCOC(=O)c1sc(NC(=O)CSc2nnc(Cc3ccccc3)o2)c(C#N)c1C`, the Ki is 150 nM. On to `CC1(C)OC(=O)C(=Cc2ccc(-c3ccc(S(N)(=O)=O)cc3)o2)C(=O)O1`, for which the Ki is 580 nM. Consider `Cc1[nH]n(-c2ccccc2)c(=S)c1C=NCCCN=Cc1c(C)[nH]n(-c2ccccc2)c1=S`, for which the Ki is 430 nM. For `COC(=O)CCC(=O)Nc1sc(C)c(C)c1C(N)=O`, the Ki was 700 nM. As to `O=C(Cc1csc(N2CCOCC2)n1)N/N=C/c1ccc(O)c(O)c1O`, the Ki is 320 nM. Same read-out and setting: as for `CN1CCN(C2=C(Cl)C(=O)C(c3cnc(N4CCCCC4)s3)=C(Cl)C2=O)CC1`, the figure is 20 nM; as for `NS(=O)(=O)c1ccc(N/N=C/c2ccc(O)c(O)c2O)c([N+](=O)[O-])c1`, 20 nM; as for `Cc1cccc(N2CCN(C(=O)COc3nsc4nc(C)cc(C)c34)CC2C)c1` (stereo not given), 2640 nM.

Turning to `O=C(COc1ccccc1C(=O)N/N=C/c1ccc(O)c(O)c1)N/N=C/c1ccc(O)c(O)c1`, the Ki was 100 nM.

Regarding `CCN(CC)S(=O)(=O)c1cccc(-c2n[nH]c(=S)n2/N=C/c2ccc(C(=O)OC)cc2)c1`, the Ki is 2590 nM. `CCN=c1scc(C)n1/N=C/c1ccc(O)c(O)c1O`: the Ki is 470 nM.

Regarding `O=c1c2ccccc2sn1-c1ccc(S(=O)(=O)N2CCCC2)cc1`, the Ki was 20 nM. As to `Cc1cc(Cl)ccc1N=c1ssnc1Cl`, the Ki was 110 nM. For `Nc1c(C(=O)NCC2CCCO2)sc2nc3c(c(-c4ccco4)c12)CC/C3=C/c1ccco1` (stereo not given), the Ki is 400 nM. Consider `Cc1[nH]n(-c2ccccc2)c(=S)c1C=Nc1cccc([N+](=O)[O-])c1`, for which the Ki was 180 nM. On the same count and under the same terms, under `O=C1C(Cl)=C(N2CCCCC2)C(=O)C(Cl)=C1c1cnc(N2CCCCC2)s1` stands 60 nM; under `CCN(CC)S(=O)(=O)c1cccc(C(=O)N/N=C/c2ccc(O)c(O)c2O)c1`, 340 nM; under `Cc1cccc(N2CCN(C(=O)Cn3sc4nc(C)cc(C)c4c3=O)CC2C)c1` (stereo not given), 460 nM. Consider `O=C(NCCCN1CCOCC1)c1sc2cc([N+](=O)[O-])ccc2c1Cl`, for which the Ki is 470 nM. As for `CN=c1scc(C)n1/N=C/c1ccc(O)c(O)c1O`, the Ki is 260 nM.

In the case of `CCC(=O)NC(c1ccc(C)cc1)c1cc([N+](=O)[O-])c2cccnc2c1O` (stereo not given), the Ki was 3590 nM.

In the case of `CC(NC(=O)c1sc2cc([N+](=O)[O-])ccc2c1Cl)C(C)(C)C` (stereo not given), the Ki was 170 nM.
